“And” between values parts separate entries of the source, which are not always exact repeats. Equal entries are not always repeated.
Assays:
[1] = system: Mus musculus; assay: Removal of [238Pu] (i.v.) from mice by ligand injected 30 uM/Kg intraperitoneally at 1 hr from kidneys; format: functional, Kidney
How it was run: (§1)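 238Pu(IV) citrate given iv to mice; ligand 30 µmol/kg (in 0.14 M NaCl, pH 7.4, volume scaled to body weight) injected ip at 1 h; killed at 24 h. Five mice per cage, excreta pooled per cage, chow from 4 h. Tissue and excreta Pu were counted by liquid scintillation alpha counting and given as %ID normalized to 100% recovery, mean ± SD.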

[2] = system: Mus musculus; assay: Removal of [238Pu] (i.v.) from mice by ligand injected 30 uM/Kg intraperitoneally at 1 hr from liver tissue; format: functional; how it was run: as §1
[3] = system: Mus musculus; assay: Removal of [238Pu] (i.v.) from mice by ligand injected 30 uM/Kg intraperitoneally at 1 hr from skeleton; format: functional; how it was run: as §1
[4] = system: Mus musculus; assay: Removal of [238Pu] (i.v.) from mice by ligand injected 30 uM/Kg intraperitoneally at 1 hr from soft tissue; format: functional; how it was run: as §1
[5] = system: Mus musculus; assay: Removal of [238Pu] (i.v.) from mice by ligand injected 30 uM/Kg intraperitoneally at 1 hr from urine excretia; format: functional; how it was run: as §1
[6] = system: Mus musculus; assay: Removal of [238Pu] (i.v.) from mice by ligand injected 30 uM/Kg intraperitoneally at 1 hr from whole body; format: functional; how it was run: as §1
[7] = system: Mus musculus; assay: Removal of [238Pu] (i.v.) from mice by ligand injected 30 uM/Kg ip at 1 hr and orally at 3 min after iv injection from kidneys; format: functional, Kidney
How it was run: (§2)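 Kidney Pu (%ID) at 24 h after iv 238Pu(IV) citrate was measured in mice given ligand 30 µmol/kg by one of two routes: ip at 1 h, or by gastric tube at 3 min to 16 h-fasted or normally fed mice. Kidneys were alpha-counted by liquid scintillation, and data were normalized to 100% recovery.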

[8] = system: Mus musculus; assay: Removal of [238Pu] (i.v.) from mice by ligand injected 30 uM/Kg ip at 1 hr from feces and GI contents; format: functional
How it was run: (§3)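 Mice received iv 238Pu(IV) citrate, then ip ligand (30 µmol/kg, 0.14 M NaCl pH 7.4) at 1 h. Feces plus GI contents were collected to 24 h kill, pooled per five-mouse cage and alpha-counted by liquid scintillation. Values are %ID normalized to total recovery. SD applies only to multiply replicated groups.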

[9] = system: Mus musculus; assay: Removal of [238Pu] (i.v.) from mice by ligand injected 30 uM/Kg orally at 3 min fasted after iv injection from feces and GI contents; format: functional
How it was run: (§4)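 Mice fasted 16 h got iv 238Pu(IV) citrate, then ligand 30 µmol/kg by gastric tube at 3 min (HOPO in 0.14 M NaCl, pH 7.4; weight-adjusted volume). Chow was given at 4 h and the mice were killed at 24 h. Tissues and pooled per-cage excreta were liquid-scintillation alpha-counted and expressed as %ID normalized to 100% recovery.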

[10] = system: Mus musculus; assay: Removal of [238Pu] (i.v.) from mice by ligand injected 30 uM/Kg orally at 3 min fasted after iv injection from liver tissue; format: functional; how it was run: as §4
[11] = system: Mus musculus; assay: Removal of [238Pu] (i.v.) from mice by ligand injected 30 uM/Kg orally at 3 min fasted after iv injection from skeleton; format: functional; how it was run: as §4
[12] = system: Mus musculus; assay: Removal of [238Pu] (i.v.) from mice by ligand injected 30 uM/Kg orally at 3 min fasted after iv injection from soft tissue; format: functional; how it was run: as §4
[13] = system: Mus musculus; assay: Removal of [238Pu] (i.v.) from mice by ligand injected 30 uM/Kg orally at 3 min fasted after iv injection from urine excretia; format: functional; how it was run: as §4
[14] = system: Mus musculus; assay: Removal of [238Pu] (i.v.) from mice by ligand injected 30 uM/Kg orally at 3 min fasted after iv injection from whole body; format: functional; how it was run: as §4
[15] = system: Mus musculus; assay: Removal of [238Pu] (i.v.) from mice by ligand injected 30 uM/kg intraperitoneally at 1 hr from soft tissue; format: functional; how it was run: as §1
[16] = system: Mus musculus; assay: Removal of [238Pu] (i.v.) from mice by ligand injected 30 uM/kg intraperitoneally at 1 hr from urine excretia; format: functional; how it was run: as §1
[17] = system: Mus musculus; assay: Removal of [238Pu] (i.v.) from mice by ligand injected 30 uM/kg intraperitoneally at 1 hr from whole body; format: functional; how it was run: as §1
[18] = system: Mus musculus; assay: Removal of [238Pu] (i.v.) from mice by ligand injected 30 uM/kg ip at 1 hr and orally at 3 min after iv injection from kidneys; format: functional, Kidney; how it was run: as §2
[19] = system: Mus musculus; assay: Removal of [238Pu] (i.v.) from mice by ligand injected 30 uM/kg ip at 1 hr from feces and GI contents; format: functional; how it was run: as §3
[20] = system: Mus musculus; assay: Removal of [238Pu] (i.v.) from mice by ligand injected 30 uM/kg orally at 3 min fasted after iv injection from feces and GI contents; format: functional; how it was run: as §4
[21] = system: Mus musculus; assay: Removal of [238Pu] (i.v.) from mice by ligand injected 30 uM/kg orally at 3 min fasted after iv injection from liver tissue; format: functional; how it was run: as §4
[22] = system: Mus musculus; assay: Removal of [238Pu] (i.v.) from mice by ligand injected 30 uM/kg orally at 3 min fasted after iv injection from skeleton; format: functional; how it was run: as §4
[23] = system: Mus musculus; assay: Removal of [238Pu] (i.v.) from mice by ligand injected 30 uM/kg orally at 3 min fasted after iv injection from soft tissue; format: functional; how it was run: as §4
[24] = system: Mus musculus; assay: Removal of [238Pu] (i.v.) from mice by ligand injected 30 uM/kg orally at 3 min fasted after iv injection from urine excretia; format: functional; how it was run: as §4
[25] = system: Mus musculus; assay: Removal of [238Pu] (i.v.) from mice by ligand injected 30 uM/kg orally at 3 min fasted after iv injection from whole body; format: functional; how it was run: as §4
[26] = system: Mus musculus; assay: Removal of [238Pu] (i.v.) from mice by ligand injected 30 uM/kg orally at 3 min normally fed after iv injection from feces and GI contents; format: functional
How it was run: (§5)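 Normally fed mice got iv 238Pu(IV) citrate, then ligand 30 µmol/kg by gastric tube at 3 min, in 0.14 M NaCl pH 7.4 with weight-adjusted volume. The mice were killed at 24 h, with five per cage and excreta pooled per cage. Pu was counted by liquid scintillation alpha counting and reported as %ID normalized to 100% recovery.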

[27] = system: Mus musculus; assay: Removal of [238Pu] (i.v.) from mice by ligand injected 30 uM/kg orally at 3 min normally fed after iv injection from kidneys; format: functional, Kidney; how it was run: as §5
[28] = system: Mus musculus; assay: Removal of [238Pu] (i.v.) from mice by ligand injected 30 uM/kg orally at 3 min normally fed after iv injection from liver tissue; format: functional; how it was run: as §5
[29] = system: Mus musculus; assay: Removal of [238Pu] (i.v.) from mice by ligand injected 30 uM/kg orally at 3 min normally fed after iv injection from soft tissue; format: functional; how it was run: as §5
[30] = system: Mus musculus; assay: Removal of [238Pu] (i.v.) from mice by ligand injected 30 uM/kg orally at 3 min normally fed after iv injection from whole body; format: functional; how it was run: as §5
[31] = system: Mus musculus; assay: Removal of [238Pu] (i.v.) from mice by ligand injected 30 umol/kg intraperitoneally at 1 hr from skeleton; format: functional; how it was run: as §1
[32] = system: Mus musculus; assay: Removal of [238Pu] (i.v.) from mice by ligand injected orally at 3 min normally fed after iv injection from skeleton; format: functional; how it was run: as §5
[33] = system: Mus musculus; assay: Removal of [238Pu] (i.v.) from mice by ligand injected 30 uM/kg at 3 min normally fed after iv injection from urine excretia; format: functional; how it was run: as §5
[34] = system: Mus musculus; assay: Removal of [238Pu] (i.v.) from mice by ligand injected 30 uM/kg intraperitoneally at 1 hr from kidneys; format: functional, Kidney; how it was run: as §1
[35] = system: Mus musculus; assay: Removal of [238Pu] (i.v.) from mice by ligand injected 30 uM/kg intraperitoneally at 1 hr from liver tissue; format: functional; how it was run: as §1
[36] = system: Mus musculus; assay: Removal of [238Pu] (i.v.) from mice by ligand injected 30 uM/kg intraperitoneally at 1 hr from skeleton; format: functional; how it was run: as §1

| Compound | ID [15] | ID [16] | ID [17] | ID [18] [%] | ID [19] | ID [20] | ID [21] | ID [22] | ID [23] | ID [24] [%] | ID [25] | ID [26] [%] | ID [27] [%] | ID [28] [%] | ID [29] [%] | ID [30] [%] | ID [32] [%] | ID [33] [%] | ID [34] | ID [35] | other results |
| --- | --- | --- | --- | --- | --- | --- | --- | --- | --- | --- | --- | --- | --- | --- | --- | --- | --- | --- | --- | --- | --- |
| O=C([O-])CN(CCN(CC(=O)[O-])CC(=O)[O-])CCN(CC(=O)[O-])CC(=O)[O-].[Ca+2].[Na+].[Na+].[Na+] [PENTETATE CALCIUM TRISODIUM] |  |  |  |  |  |  |  |  |  |  |  |  |  |  |  |  |  |  |  |  | ID [1]: 1.2%; ID [2]: 19%; ID [3]: 14%; ID [4]: 2.9%; ID [5]: 55%; ID [6]: 37%; ID [7]: 0.7%; ID [8]: 8.4%; ID [9]: 6.5%; ID [10]: 33%; ID [11]: 40%; ID [12]: 5.1%; ID [13]: 15%; ID [14]: 79% |
| O=C(NCCCN(CCCCN(CCCNC(=O)c1cccc(=O)n1O)C(=O)c1cccc(=O)n1O)C(=O)c1cccc(=O)n1O)c1cccc(=O)n1O | 1.6% and 0.8% | 25% and 21% | 18% and 14% | 0.1 | 57% and 65% | 51% and 60% | 11% and 4.2% | 12% and 8% | 1.3% and 1.1% | 26 | 24% and 14% | 57 | 0.2 | 5.9 | 1.5 | 16 | 8.8 | 27 | 0.2% and 0.1% | 8.9% and 5.4% | ID [31]: 7.5%; ID [36]: 8% |
| Cn1ccc(C(=O)NCCCN(CCCCN(CCCNC(=O)c2ccn(C)c(=O)c2O)C(=O)c2cccc(=O)n2O)C(=O)c2cccc(=O)n2O)c(O)c1=O | 1% | 27% | 22% | 0.09 | 51% | 61% | 2.2% | 7.8% | 0.8% | 28 | 11% | 58 | 0.1 | 2.4 | 0.9 | 11 | 7.4 | 31 | 0.2% | 11% | ID [36]: 9.1% |

Reference: ChEMBL document CHEMBL1135767, “Synthesis and initial evaluation for in vivo chelation of Pu(IV) of a mixed octadentate spermine-based ligand containing 4-carbamoyl-3-hydroxy-1-methyl-2(1H)-pyridinone and 6-carbamoyl-1-hydroxy-2(1H)-pyridinone” (2002)
